High-throughput results (PubChem)
A selection: hits, their analogues and other compounds. The true share with any hit is near 7.4%.
Jurkat tox 60K: reduces viability or proliferation of Jurkat cells. Jurkat E6.1 viability, ATP luminescence, 48 h. inhibition, % at 4 µM. 56,000 tested, 1.2% active. AID 463;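 active = inhibition above the mean inhibition of all tested compounds plus 3 SD, cut at about 28% in these data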
S1P3 agonist: S1P3 (human) receptor agonism | S1P3 NFAT-BLA reporter cells, FRET ratio; relative to 1 µM S1P, basal subtracted | activation, % at 4.5 µM | 60,000 tested, 0.1% active | AID 373;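 active = activation above the screen-wide mean plus 3 SD, cut at about 4.5% in these data, passing the limit was not always enough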
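Material: Human S1P3 NFAT-BLA reporter CHO cells | Incubation: Overnight plating, 4 h compound 37 °C, 2 h substrate RT | Signal: FRET β-lactamase substrate fluorescence, excitation 405 nm, 460/535 nm emission ratio, background-subtracted | Compound: 4.5 µM final, single dose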
S1P1 ag-PAM: agonists and agonism potentiators of human S1P1 receptor | P21453 | S1P1 CRE-bla cells, forskolin, beta-lactamase FRET, potentiator mode; S1P1 agonist co-added at EC20, 2 nM; 100% = saturating reference agonist, 0% = basal | activation, % at 9.5 µM | 56,000 tested, 0.57% active;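 active = activation above a cutoff set at the mean activation of all tested compounds plus 3 SD, cut at about 54% in these data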;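 also: forskolin at 4 µM as EC80 and the EC20 agonist is SEW2871; 100% = SEW2871 at its EC100 plus forskolin at EC80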
Target sequence (P21453 whole entry, looked up): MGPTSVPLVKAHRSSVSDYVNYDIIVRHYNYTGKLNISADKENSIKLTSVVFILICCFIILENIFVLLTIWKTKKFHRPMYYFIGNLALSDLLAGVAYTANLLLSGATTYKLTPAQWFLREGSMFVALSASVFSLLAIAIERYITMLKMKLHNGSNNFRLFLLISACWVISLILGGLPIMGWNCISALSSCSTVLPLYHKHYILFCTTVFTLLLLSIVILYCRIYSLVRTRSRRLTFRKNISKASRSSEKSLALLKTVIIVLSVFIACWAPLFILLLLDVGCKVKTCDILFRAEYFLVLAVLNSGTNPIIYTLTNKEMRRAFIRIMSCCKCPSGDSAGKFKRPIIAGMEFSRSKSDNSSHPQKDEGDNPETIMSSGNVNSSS
JNK3 inh: JNK3 (human) kinase inhibition. AID 746. inhibition, % at 8 µM. P53779. purified JNK3 kinase activity, HTS. 60,000 tested, 0.61% active; in the data active = inhibition above about 17%;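 also: 0% = DMSO and 100% = reference inhibitor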
M1 agonist: agonists of M1 muscarinic receptor; CHO-M1 cells, Fluo-4 calcium fluorescence, agonist mode; active compounds read high; B-score at 10 µM; 64,000 tested, 3% active; AID 626;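 active = fluorescence rise, raw or as B-score row- and column-corrected plate score, outside the 99.7% band of its plate's samples, either direction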
M1 antagonist: M1 muscarinic receptor (rat) antagonism; 64,000 tested, 3.4% active; P08482; CHO-M1 cells, Fluo-4 calcium, ACh EC80 antagonist mode; active compounds read low; B-score at 10 µM;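 active = calcium fluorescence response, raw or row-and-column corrected B-score, differing from the plate sample mean either way at a set confidence level, mostly lower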
M1 antag confirm: M1 muscarinic receptor (rat) antagonism, confirmed. shares compounds with M1 antagonist. CHO-M1 cells, Fluo-4 calcium, ACh EC80 antagonism; active compounds read low. calcium response (max-min fluorescence) at 10 µM. 1,700 tested, 43% active;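 active = calcium response below the same-plate mean of wells given acetylcholine alone at its 80%-effect dose, minus 3 SD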;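 also: raw fluorescence intensity difference in arbitrary instrument units and not normalized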
mGluR4 antag: selectivity test for M1 antagonists: human mGluR4 receptor | shares compounds with M1 antagonist | CHO-mGluR4 calcium flux, Fluo-4 fluorescence, glutamate EC80; active compounds read low | fluorescence response (max-min) at 10 µM | 1,700 tested, 0.9% active;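 active = fluorescence response below the plate's average for near-maximal glutamate wells, less 3 SD of those wells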;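 also: raw unnormalized fluorescence span taken in the window right after glutamate addition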
* marks the source's active call; other numbers are inactive results; / = no result shown.

SMILES	Jurkat tox 60K	S1P3 agonist	S1P1 ag-PAM	JNK3 inh	M1 agonist	M1 antagonist	M1 antag confirm	mGluR4 antag
CC(C)(C)NC(=O)c1ccc2c(c1)N(CC(=O)N1CCN(c3ccc(F)cc3)CC1)C(=O)C(C)(C)O2	1.1	-0.2	-9.2	-3.5	0.108	0.0379	/	/
CCOC(=O)N1CCC(NC(=O)CCC(=O)c2ccccc2)CC1	-4.5	-0.4	12.7	4.7	-0.553	-0.111	/	/
COc1cccc(CN(C)CC(=O)NC(=O)NCc2ccco2)c1	-3.3	-0.8	-11.3	-4.5	-0.624	-0.494	/	/
CC1CCN(Cc2ccc(NC(=O)C3CCN(c4nnc(-n5cccc5)s4)CC3)cc2)CC1	6.6	5.3	-5.0	-6.3	-0.715	-12.6*	14.8*	220
CCN(CCCNC(=O)COc1cc(=O)n(C)c2ccccc12)c1cccc(C)c1	-6.7	-0.5	-31.1	-2.1	0.246	-1.92*	630	250
CS(=O)(=O)N(CC(=O)N1CCN(c2ccccc2F)CC1)c1cccc(C(F)(F)F)c1	3.8	-0.6	-1.9	1.5	-2.08	0.000615	/	/
Cc1c(NC2=C(Cl)C(=O)N(c3ccccc3)C2=O)c(=O)n(-c2ccccc2)n1C	7.5	-1.3	-3.4	-7.0	-0.363	-6.27*	151*	195
COc1ccccc1C(=O)Nn1c(C2CCC2)nc2ccccc2c1=O	-1.6	-0.8	22.9	-1.6	0.713	-3.34*	519	180
Cc1ccc2cc(C#N)c(SCC(=O)NCC3CCCO3)nc2c1 (stereo not drawn)	-5.1	0.6	-2.9	4.0	-0.78	0.556	/	/
CC(C)[N+](C)(CCOC(=O)C1c2ccccc2Oc2ccccc21)C(C)C	/	-2.4	-3.8	-2.8	0.771	-15.7*	19.2*	233
O=C(COc1ccc(Cl)cc1Cl)Nc1ccc(Cl)cn1	-7.3	0.1	-9.5	5.9	-1.04	0.143	/	/
CCOc1ccc(N(CC(=O)Nc2ccc(C)c(C)c2)S(=O)(=O)c2c(C)noc2C)cc1	15.7	-1.7	27.9	0.1	-0.489	0.0982	/	/
COc1ccc(OC)c(S(=O)(=O)Nc2ccc(CC(=O)O)cc2)c1	-1.1	-0.3	-20.5	3.6	-0.258	0.927	/	/
O=C1CN(C(=O)c2ccccn2)c2ccccc2N1	/	/	/	/	-0.199	0.444	/	/
CC(CC(=O)NCc1ccccc1)C1CCCO1 (stereo not drawn)	1.0	-0.8	/	-0.3	0.0207	0.0825	/	/
CCOC(=O)C(C)Oc1cccc2c(=O)n(CC(=O)Nc3ccc4c(c3)OCCO4)ccc12 (stereo not drawn)	-2.6	-1.5	10.3	2.7	0.635	0.133	/	/
CCC1CCCCN1CCCNC(=O)c1cn(CC(C)C)c(=O)c2cc(OC)c(OC)cc12 (stereo not drawn)	/	/	/	/	0	-1.18*	458*	250
OCCSc1ncnc2c1oc1ccccc12	2.3	-0.3	-36.5	6.7	0.241	-0.4	/	/
CCOc1ccc(C(=O)CCN2CCCCCC2)cc1	2.3	0.1	14.5	6.9	2.28	-2.53*	444	196
COc1ccc(NC(=O)C(C)Oc2ccc(/C(C)=N\O)cc2)cc1 (stereo not drawn)	6.6	-1.2	3.3	0.4	1.05	-0.542	/	/
CCOc1ccc(NS(=O)(=O)c2ccc3c(c2)oc(=O)n3C)cc1	2.1	-0.3	6.1	-0.2	0.423	0.803	/	/
COC(=O)c1ccc(NC(=O)CCN2CCCCC2)cc1	-2.7	-0.1	-6.7	1.8	0.0708	-1.31*	553*	264
CCN1CCN(c2cc(C)c3cc(NC(=O)c4cncc(Br)c4)ccc3n2)CC1	/	/	/	/	-0.0714	-5.01*	250*	228
COc1cccc(CN2C(=O)CCC2(C)C(=O)NC2CCCCC2)c1 (stereo not drawn)	3.2	-1.4	-5.6	1.6	-0.486	-3.5*	582	229
c1ccc(-c2oc3ncnc(NCCCn4ccnc4)c3c2-c2ccccc2)cc1	9.3	-0.7	-14.5	2.4	0.0365	-3.88*	435	145*
SMILES	Jurkat tox 60K	S1P3 agonist	S1P1 ag-PAM	JNK3 inh	M1 agonist	M1 antagonist	M1 antag confirm	mGluR4 antag
CC(=O)Nc1ccc(C(=O)CSc2nnnn2C(C)C)cc1	-5.8	0.6	9.7	0.8	-0.837	-0.0165	/	/
CCN(C(=O)CN1CCN(c2ccc(O)cc2)CC1)c1c(N)n(Cc2ccccc2)c(=O)[nH]c1=O	-1.4	0.7	3.7	-0.2	1.31	1	/	/
CN1CCN(c2ncnc3c2sc2nc(N4CCCC4)c4c(c23)CC(C)(C)OC4)CC1	/	/	/	/	-0.271	0.523	/	/
N#CCSc1nc2scc(-c3cccs3)c2c(=O)n1CCc1ccccc1	-0.8	-0.4	-6.7	5.2	0.494	-3.28*	675	167
CC(C)CCN(C)C1CCN(S(=O)(=O)c2cccc(C(F)(F)F)c2)CC1	-7.8	0.1	-3.0	-3.9	-0.109	-8.95*	215*	214
CC(c1ccco1)N(C(=O)CSc1ccc(Br)cc1)c1ccccn1 (stereo not drawn)	0.5	-0.3	0.3	1.9	0.431	0.378	/	/
O=C1CC(N2CCN(C/C=C/c3ccccc3)CC2)C(=O)N1CCc1ccccc1 (stereo not drawn)	4.2	-1.2	90.5	0.3	1.54	-3.98*	422*	256
Cc1c(NC(=O)OCCSc2nc(N(C)C)nc(N(C)C)n2)sc(=S)n1C	/	/	/	/	-0.884	0.864	/	/
COc1cc(OC)c(NC(=O)CCNS(=O)(=O)c2cc(Br)cnc2N)cc1Cl	-3.6	0.9	4.7	-0.3	0.243	-6.85*	549	253
O=S(=O)(c1ccc(NCCc2c[nH]c3ccccc23)nc1)N1CCOCC1	3.3	0.5	30.3	3.2	-0.13	-0.472	/	/
O=C1CC(N2CCN(C/C=C/c3ccccc3)CC2)C(=O)N1Cc1cccs1 (stereo not drawn)	10.1	-0.7	-10.1	-0.1	0.965	-19.2*	22.9*	216
CC(=O)c1ccc(OCC(O)CN2C(C)CCCC2C)cc1 (stereo not drawn)	-5.6	0.1	-6.5	-0.1	0.77	-1.98*	518	245
Cc1nnc(SCCn2c(N3CCN(c4ccccc4)CC3)nc3c2c(=O)n(C)c(=O)n3C)s1	2.8	-0.7	-22.2	-0.8	-1.03	-0.437	/	/
CC(=O)Nc1ccc(CN2CCCCCCC2)cc1	-3.0	-1.0	-35.4	-4.2	-0.25	-1.89*	488*	208
N=c1sccn1CC(=O)Nc1cccc(Oc2ccccc2)c1	6.8	-0.6	-29.1	2.5	0.878	-2.45*	381*	238
CCC(Sc1nc(=O)cc(N)n1-c1ccccc1)C(=O)Nc1ccc(Cl)cn1 (stereo not drawn)	-0.2	0.2	-14.9	-2.0	-0.263	0.248	/	/
Cc1nn(Cc2ccccc2Cl)c2sc(C(=O)NCCCn3ccnc3)cc12	3.2	-0.7	-21.4	6.5	-1.26	-7.87*	287*	186
